Drawing on ChEMBL document CHEMBL4052759, “Discovery of DS79182026: A potent orally active hepcidin production inhibitor” (Bioorg Med Chem Lett, 2017), this text covers clearance and inhibition for 3 compounds.

The nature of data set [1]: Clearance in C57BL/6J mouse at 30 mg/kg, iv by LC-MS/MS analysis. Type of data set: ADME, organism-based. Conditions: in vivo. Put shortly: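 C57BL/6J mice got a single 30 mg/kg intravenous dose as a solution in 92 mM SBE7-β-CyD. The value is the average of two animals.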
Data set [2] concerns the target Vascular endothelial growth factor receptor 2 (Homo sapiens) (UniProt P35968). Briefly: Inhibition of KDR (unknown origin) at 0.078 uM relative to control.
Data set [3] deals with T1, MAP kinase-activated protein kinase 5 (Homo sapiens) (UniProt Q8IW41).
T1 sequence (whole entry): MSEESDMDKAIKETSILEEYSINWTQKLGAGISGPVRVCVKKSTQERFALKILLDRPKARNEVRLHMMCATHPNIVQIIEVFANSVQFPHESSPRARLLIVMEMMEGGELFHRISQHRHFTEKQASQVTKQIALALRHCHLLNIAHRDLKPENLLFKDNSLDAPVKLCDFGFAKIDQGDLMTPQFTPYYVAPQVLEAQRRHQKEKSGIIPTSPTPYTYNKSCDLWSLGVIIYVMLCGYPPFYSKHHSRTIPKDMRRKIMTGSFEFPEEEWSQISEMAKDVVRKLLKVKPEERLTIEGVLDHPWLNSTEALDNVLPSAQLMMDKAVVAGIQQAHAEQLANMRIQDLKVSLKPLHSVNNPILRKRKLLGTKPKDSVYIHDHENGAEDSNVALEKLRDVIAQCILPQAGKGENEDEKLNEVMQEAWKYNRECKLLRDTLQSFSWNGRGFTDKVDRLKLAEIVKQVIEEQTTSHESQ
Briefly: Inhibition of PRAK (unknown origin) at 0.49 uM relative to control.

Data set [4] deals with Tyrosine-protein kinase ABL1 (Homo sapiens) (UniProt P00519). Description: Inhibition of ABL (unknown origin) at 0.49 uM relative to control.
Data set [5] addresses STE20-like serine/threonine-protein kinase (Homo sapiens) (UniProt Q9H2G2). Description: Inhibition of SLK (unknown origin) at 0.49 uM relative to control.
The target in data set [6] is RAC-gamma serine/threonine-protein kinase (Homo sapiens) (UniProt Q9Y243). Briefly: Inhibition of AKT3 (unknown origin) at 0.49 uM relative to control.
Chain of RAC-gamma serine/threonine-protein kinase (Homo sapiens) (Q9Y243 whole entry): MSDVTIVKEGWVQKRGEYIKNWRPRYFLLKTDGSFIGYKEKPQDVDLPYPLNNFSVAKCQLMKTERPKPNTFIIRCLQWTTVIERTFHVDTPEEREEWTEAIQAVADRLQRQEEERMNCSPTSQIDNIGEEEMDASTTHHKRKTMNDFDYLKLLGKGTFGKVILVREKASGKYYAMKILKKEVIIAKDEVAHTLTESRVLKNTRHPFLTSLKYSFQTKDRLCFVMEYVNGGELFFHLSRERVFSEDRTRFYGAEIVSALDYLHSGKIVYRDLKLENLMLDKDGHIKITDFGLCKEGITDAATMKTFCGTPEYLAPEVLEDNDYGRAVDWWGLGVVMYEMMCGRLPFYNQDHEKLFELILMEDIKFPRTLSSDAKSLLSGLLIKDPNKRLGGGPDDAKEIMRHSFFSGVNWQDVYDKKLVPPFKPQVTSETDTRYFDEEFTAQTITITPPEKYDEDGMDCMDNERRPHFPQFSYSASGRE
Data set [7] relates to Proto-oncogene tyrosine-protein kinase receptor Ret (Homo sapiens), P07949 [Y791F]. Description: Inhibition of RET Y791F mutant (unknown origin) at 0.49 uM relative to control.
Data set [8] has as its target Fibroblast growth factor receptor 4 (Homo sapiens) (UniProt P22455). Description: Inhibition of FGFR4 (unknown origin) at 0.49 uM relative to control.
The target in data set [9] is Protein-tyrosine kinase 2-beta (Homo sapiens) (UniProt Q14289). Description: Inhibition of PYK2 (unknown origin) at 0.49 uM relative to control.
Chain of Protein-tyrosine kinase 2-beta (Homo sapiens) (Q14289 whole entry, looked up): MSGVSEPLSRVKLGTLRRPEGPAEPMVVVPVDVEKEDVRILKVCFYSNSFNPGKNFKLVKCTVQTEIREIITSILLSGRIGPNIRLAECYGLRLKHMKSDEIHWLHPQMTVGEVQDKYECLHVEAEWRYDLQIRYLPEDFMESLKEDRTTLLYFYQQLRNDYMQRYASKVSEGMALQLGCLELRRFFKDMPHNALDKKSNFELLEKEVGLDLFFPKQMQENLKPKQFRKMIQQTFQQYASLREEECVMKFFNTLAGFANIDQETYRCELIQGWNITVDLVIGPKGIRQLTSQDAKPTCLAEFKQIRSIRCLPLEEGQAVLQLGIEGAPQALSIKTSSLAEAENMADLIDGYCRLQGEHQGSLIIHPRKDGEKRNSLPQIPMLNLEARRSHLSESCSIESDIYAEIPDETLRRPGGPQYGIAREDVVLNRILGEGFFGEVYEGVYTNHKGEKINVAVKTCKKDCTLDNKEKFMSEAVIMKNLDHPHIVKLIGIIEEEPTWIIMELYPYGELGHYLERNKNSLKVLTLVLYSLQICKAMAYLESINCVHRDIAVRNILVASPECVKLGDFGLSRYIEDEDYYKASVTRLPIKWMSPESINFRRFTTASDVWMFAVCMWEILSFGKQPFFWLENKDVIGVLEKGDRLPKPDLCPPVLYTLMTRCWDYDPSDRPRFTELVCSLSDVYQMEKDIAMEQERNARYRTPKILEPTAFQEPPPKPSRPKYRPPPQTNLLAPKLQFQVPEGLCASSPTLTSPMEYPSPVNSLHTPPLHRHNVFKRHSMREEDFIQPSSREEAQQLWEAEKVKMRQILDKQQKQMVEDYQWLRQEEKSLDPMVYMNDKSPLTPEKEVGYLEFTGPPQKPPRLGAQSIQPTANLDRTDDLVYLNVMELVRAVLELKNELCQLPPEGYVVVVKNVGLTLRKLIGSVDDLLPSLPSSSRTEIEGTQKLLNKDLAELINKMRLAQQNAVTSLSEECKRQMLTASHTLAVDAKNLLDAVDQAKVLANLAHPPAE
Data set [10] addresses Tyrosine-protein kinase TXK (Homo sapiens) (UniProt P42681). Description: Inhibition of TXK (unknown origin) at 0.49 uM relative to control.
Data set [11] deals with Serine/threonine-protein kinase Nek2 (Homo sapiens) (UniProt P51955). Description: Inhibition of NEK2 (unknown origin) at 0.49 uM relative to control.
The target in data set [12] is Mitogen-activated protein kinase kinase kinase kinase 2 (Homo sapiens) (UniProt Q12851). Briefly: Inhibition of GCK (unknown origin) at 0.49 uM relative to control.
For data set [13], the target named is Protein kinase C gamma type (Homo sapiens) (UniProt P05129). Briefly: Inhibition of PKC-gamma (unknown origin) at 0.49 uM relative to control.
The target of data set [14] is Serine/threonine-protein kinase Nek6 (Homo sapiens) (UniProt Q9HC98). Description: Inhibition of NEK6 (unknown origin) at 0.49 uM relative to control.
Chain of Serine/threonine-protein kinase Nek6 (Homo sapiens) (Q9HC98 whole entry): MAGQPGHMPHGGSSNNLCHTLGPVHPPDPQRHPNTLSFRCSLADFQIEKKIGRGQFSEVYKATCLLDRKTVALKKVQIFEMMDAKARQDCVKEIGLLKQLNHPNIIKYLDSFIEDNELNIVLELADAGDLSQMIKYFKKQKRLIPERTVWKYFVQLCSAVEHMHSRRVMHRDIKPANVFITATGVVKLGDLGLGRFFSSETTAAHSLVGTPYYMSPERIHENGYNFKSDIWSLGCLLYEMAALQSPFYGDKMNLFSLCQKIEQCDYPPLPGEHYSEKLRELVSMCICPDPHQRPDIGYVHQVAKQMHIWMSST
The target of data set [15] is Serine/threonine-protein kinase 24 (Homo sapiens) (UniProt Q9Y6E0). Briefly: Inhibition of MST3 (unknown origin) at 0.45 uM relative to control.
Chain of Serine/threonine-protein kinase 24 (Homo sapiens) (Q9Y6E0 whole entry, looked up): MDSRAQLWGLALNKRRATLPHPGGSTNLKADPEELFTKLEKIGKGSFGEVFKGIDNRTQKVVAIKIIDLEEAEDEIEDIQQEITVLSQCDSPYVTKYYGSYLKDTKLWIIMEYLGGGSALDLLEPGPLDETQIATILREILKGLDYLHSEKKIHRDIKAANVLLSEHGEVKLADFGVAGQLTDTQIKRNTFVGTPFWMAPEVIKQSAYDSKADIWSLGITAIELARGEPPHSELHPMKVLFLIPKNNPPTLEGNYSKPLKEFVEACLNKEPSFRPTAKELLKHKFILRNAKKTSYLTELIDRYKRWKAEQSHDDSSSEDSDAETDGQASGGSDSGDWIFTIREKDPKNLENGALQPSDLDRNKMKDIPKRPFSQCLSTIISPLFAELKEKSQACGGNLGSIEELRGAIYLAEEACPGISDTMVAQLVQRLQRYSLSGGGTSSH
The target in data set [16] is T2, Serine/threonine-protein kinase Sgk1 (Homo sapiens) (UniProt O00141).
T2 sequence (whole entry): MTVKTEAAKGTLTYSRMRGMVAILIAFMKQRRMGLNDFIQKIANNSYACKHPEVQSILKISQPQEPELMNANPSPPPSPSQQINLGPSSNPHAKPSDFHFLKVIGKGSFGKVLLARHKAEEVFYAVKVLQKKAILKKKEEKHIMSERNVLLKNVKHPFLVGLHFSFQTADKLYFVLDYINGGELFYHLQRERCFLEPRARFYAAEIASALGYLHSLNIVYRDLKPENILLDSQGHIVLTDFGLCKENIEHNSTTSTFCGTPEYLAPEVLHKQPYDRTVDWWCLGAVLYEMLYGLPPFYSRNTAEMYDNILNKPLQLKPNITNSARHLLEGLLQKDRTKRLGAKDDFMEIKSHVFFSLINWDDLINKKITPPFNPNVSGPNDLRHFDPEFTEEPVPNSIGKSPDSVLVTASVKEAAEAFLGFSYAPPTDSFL
Briefly: Inhibition of SGK1 (unknown origin) at 0.45 uM relative to control.

In data set [17] the test system is Platelet-derived growth factor receptor alpha (Homo sapiens), P16234 [D842V]. Briefly: Inhibition of PDGFRA D842V mutant (unknown origin) at 0.45 uM relative to control.
In data set [18] the target is Ribosomal protein S6 kinase alpha-3 (Homo sapiens) (UniProt P51812). Description: Inhibition of RSK2 (unknown origin) at 0.45 uM relative to control.
Chain of Ribosomal protein S6 kinase alpha-3 (Homo sapiens) (P51812 whole entry): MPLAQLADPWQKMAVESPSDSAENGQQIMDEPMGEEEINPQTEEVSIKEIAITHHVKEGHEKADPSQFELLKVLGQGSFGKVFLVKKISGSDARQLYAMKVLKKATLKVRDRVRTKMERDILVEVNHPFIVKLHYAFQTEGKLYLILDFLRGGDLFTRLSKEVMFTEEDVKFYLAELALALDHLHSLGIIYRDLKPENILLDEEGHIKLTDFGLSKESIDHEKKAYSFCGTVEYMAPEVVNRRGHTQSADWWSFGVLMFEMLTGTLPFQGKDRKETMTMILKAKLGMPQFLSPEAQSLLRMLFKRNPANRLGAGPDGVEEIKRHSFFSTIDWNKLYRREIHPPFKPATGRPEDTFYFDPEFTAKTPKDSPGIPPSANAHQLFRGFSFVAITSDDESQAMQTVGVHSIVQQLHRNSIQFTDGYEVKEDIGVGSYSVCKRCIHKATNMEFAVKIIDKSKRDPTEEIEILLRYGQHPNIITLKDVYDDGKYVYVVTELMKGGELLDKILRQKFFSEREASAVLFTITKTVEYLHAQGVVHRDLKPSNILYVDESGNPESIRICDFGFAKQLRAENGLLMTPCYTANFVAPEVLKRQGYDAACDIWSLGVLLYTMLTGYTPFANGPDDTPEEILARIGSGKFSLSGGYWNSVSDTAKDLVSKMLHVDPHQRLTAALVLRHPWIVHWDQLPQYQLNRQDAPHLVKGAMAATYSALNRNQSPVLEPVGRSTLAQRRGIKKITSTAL
For data set [19], the target named is Cyclin-dependent kinase 2 (Homo sapiens) (UniProt P24941). Briefly: Inhibition of CDK2 (unknown origin) at 0.45 uM relative to control.
For data set [20], the target named is Tyrosine-protein kinase Mer (Homo sapiens) (UniProt Q12866). Briefly: Inhibition of Mer (unknown origin) at 0.45 uM relative to control.
Data set [21] has as its target Glycogen synthase kinase-3 alpha (Homo sapiens) (UniProt P49840). Description: Inhibition of GSK3-alpha (unknown origin) at 0.45 uM relative to control.
For data set [22], the target named is Serine/threonine-protein kinase pim-3 (Homo sapiens) (UniProt Q86V86). Briefly: Inhibition of PIM3 (unknown origin) at 0.45 uM relative to control.
For data set [23], the target named is Tyrosine-protein kinase Fgr (Homo sapiens) (UniProt P09769). Briefly: Inhibition of FGR (unknown origin) at 0.45 uM relative to control.
Data set [24] deals with Inhibitor of nuclear factor kappa-B kinase subunit epsilon (Homo sapiens) (UniProt Q14164). Briefly: Inhibition of IKBKE (unknown origin) at 0.45 uM relative to control.
Data set [25] has as its target Mitogen-activated protein kinase 3 (Homo sapiens) (UniProt P27361). Briefly: Inhibition of Erk1 (unknown origin) at 0.45 uM relative to control.
In data set [26] the target is Calcium/calmodulin-dependent protein kinase type II subunit gamma (Homo sapiens) (UniProt Q13555). Briefly: Inhibition of CaMK2-gamma (unknown origin) at 0.45 uM relative to control.
Data set [27] concerns the target Receptor-type tyrosine-protein kinase FLT3 (Homo sapiens) (UniProt P36888). Briefly: Inhibition of FLT3 (unknown origin) at 0.45 uM relative to control.

Chain of Glycogen synthase kinase-3 alpha (Homo sapiens) (P49840 2-483 limits assumed): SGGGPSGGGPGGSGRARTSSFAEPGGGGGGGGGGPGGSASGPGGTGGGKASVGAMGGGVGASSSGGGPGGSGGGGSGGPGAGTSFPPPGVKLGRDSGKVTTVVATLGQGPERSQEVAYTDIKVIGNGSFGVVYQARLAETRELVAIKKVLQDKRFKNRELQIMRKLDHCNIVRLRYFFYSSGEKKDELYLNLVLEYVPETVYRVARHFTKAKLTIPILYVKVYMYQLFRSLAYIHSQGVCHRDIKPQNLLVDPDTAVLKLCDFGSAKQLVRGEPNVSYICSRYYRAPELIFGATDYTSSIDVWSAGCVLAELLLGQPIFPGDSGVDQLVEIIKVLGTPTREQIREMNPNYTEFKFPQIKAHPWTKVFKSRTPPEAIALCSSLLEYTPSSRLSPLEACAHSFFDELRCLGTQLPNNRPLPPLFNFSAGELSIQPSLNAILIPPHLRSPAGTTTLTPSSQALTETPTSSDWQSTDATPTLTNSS
Chain of Tyrosine-protein kinase TXK (Homo sapiens) (P42681 whole entry): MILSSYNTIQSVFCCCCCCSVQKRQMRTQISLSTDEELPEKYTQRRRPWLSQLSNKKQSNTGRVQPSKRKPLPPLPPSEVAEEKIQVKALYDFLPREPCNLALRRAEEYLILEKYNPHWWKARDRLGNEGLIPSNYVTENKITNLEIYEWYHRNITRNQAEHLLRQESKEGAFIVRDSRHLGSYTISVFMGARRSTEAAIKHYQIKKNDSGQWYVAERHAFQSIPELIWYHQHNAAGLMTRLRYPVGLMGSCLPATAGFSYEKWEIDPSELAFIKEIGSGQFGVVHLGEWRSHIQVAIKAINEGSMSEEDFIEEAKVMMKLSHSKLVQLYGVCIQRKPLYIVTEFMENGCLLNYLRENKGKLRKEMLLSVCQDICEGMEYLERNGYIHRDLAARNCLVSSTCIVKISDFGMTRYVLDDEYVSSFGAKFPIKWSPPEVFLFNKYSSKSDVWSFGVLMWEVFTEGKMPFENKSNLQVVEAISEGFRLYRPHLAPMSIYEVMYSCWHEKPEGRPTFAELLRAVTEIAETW

What is called clearance is a measure of how efficiently the substance is removed, as volume per time. Higher therefore signals a high capacity for elimination. As usually defined, the inhibition is the relative decrease from the control value, in per cent. The compound `COC(=O)Nc1noc2cc(-c3c(-c4ccccn4)n[nH]c3C)ccc12` returned a clearance in data set [1] of 14.5 mL/min/kg. The inhibition in [2] worked out at 17.3%.
Turning to `Cc1[nH]nc(C2CC2)c1-c1ccc2c(NC(=O)C3CC3)noc2c1`, the inhibition in data set [3] is -0.3%; in data set [4], 38.3%; in data set [5], 4.7%; in data set [6] it was 7.3%; in data set [7], 0%; in [8] it was 0.3%. For the same compound, the inhibition is 1.3% in data set [9]; -0.3% in data set [10]; 10.7% in data set [11]; 11.3% in data set [12]; 2% in data set [13]; 2.7% in data set [14].
For the compound `Cc1n[nH]c(C)c1-c1ccc2c(NC(=O)c3ccc(N4CCN(C)CC4)cc3)n[nH]c2c1`, the inhibition is 44.7% in data set [15]; 2.3% in data set [16]; 79.3% in data set [17]; 36% in data set [18]; 6% in data set [19]; 0.7% in [20]. Moreover, the inhibition is -1% in [21]; -2.3% in data set [22]; 13% in data set [23]; 6.3% in data set [24]; 1.3% in data set [25]; 3% in data set [26]. Besides, the inhibition in data set [27] is 96.7%.
